Measurements: ChEMBL document CHEMBL3085673, “The design of a novel series of muscarinic receptor antagonists leading to AZD8683, a potential inhaled treatment for COPD” (Bioorg Med Chem Lett, 2013)
pIC50: −log10 of the molar value.

Tests used:
[1] = Half life in guinea pig lung administered via intratracheal instillation at 1 ug/kg by HPLC-MS analysis; type: ADME, tissue-based, Cavia porcellus; conditions: inhaled or intranasal, 0.001 mg/kg
How it was run: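 Halothane-anaesthetised guinea pigs given 1 μg/kg by intratracheal instillation. Lungs collected at 0.25-24 h after barbiturate overdose, homogenised in phosphate buffer and added to ice-cold methanol. Supernatant analysed by mass spectrometry/HPLC.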

[2] = Plasma protein binding in human; type: ADME, cell-free; conditions: read-out: PPB (converted)
[3] = biological target: Muscarinic acetylcholine receptor M3 (Cavia porcellus, UniProt Q8VH26); test: Antagonist activity at M3 receptor in Dunkin-Hartley guinea pig trachea assessed as inhibition of methacholine-induced airway smooth muscle contraction after 1 to 4 hrs; conditions: read-out: pA2 (converted)
How it was run: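 Isolated guinea pig tracheal rings equilibrated 1 h, re-tensioned to 1 g, primed with methacholine, then a cumulative methacholine curve (3 × 10^-9 to 3 × 10^-5 M). Vehicle or compound equilibrated 1 or 4 h before a second curve (3 × 10^-9 to 1 × 10^-3 M final). Isometric force as % of curve-1 maximum. pA2 calculated from vehicle and test A50 values; n = 2.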

[4] = Intrinsic clearance in human liver microsomes; type: ADME; conditions: read-out: CLH
[5] = biological target: Muscarinic acetylcholine receptor M3 (Homo sapiens, UniProt P20309); test: Displacement of [3H]NMS from recombinant human M3 receptor expressed in CHO-K1 cells after 16 hrs by SPA method; type: cell-based
How it was run: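 Nonspecific binding defined with atropine 1 µM; eight total-binding replicates per plate. Incubated at room temperature at least 16 h to equilibrium before counting; n ≥ 2.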

Cavia porcellus [6] = test: Inhibition of methacholine-induced bronchoconstriction in Dunkin-Hartley guinea pig administered via intratracheal/intranasal after 24 hrs relative to control; type: functional
How it was run: (§1)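 Dunkin-Hartley guinea pigs dosed in 0.9% saline by intratracheal or intranasal microsprayer under halothane. At 2, 4, 24 or 48 h, animals were terminally anaesthetised with pentobarbitone and ventilated at 60 breaths/min, 2 mL tidal volume. Peak respiratory resistance measured after IV methacholine 10 μg/kg. Percent inhibition calculated against a time-matched vehicle group. For duration, dosing was at the ED80 dose, measured or predicted from trachea potency.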

Cavia porcellus [7] = test: Inhibition of methacholine-induced bronchoconstriction in Dunkin-Hartley guinea pig administered via intratracheal/intranasal after 2 to 4 hrs relative to control; type: functional; conditions: inhaled or nasal; how it was run: as §1
Cavia porcellus [8] = test: Toxicity in guinea pig assessed as reduction of pilocarpine-induced salivation administered via intranasal administered for 4 hrs followed by pilocarpine challenge measured every 5 mins for 15 mins; type: organism-based
How it was run: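 Compound or vehicle given intranasally under halothane. At 4 h, animals were anaesthetised with urethane and the mouth dried with gauze for 5 min. Baseline saliva taken on a pre-weighed pad over 5 min. Pilocarpine 0.6 mg/kg given subcutaneously, then pads replaced every 5 min for 15 min and saliva quantified by pad weight gain.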

Cavia porcellus [9] = test: Inhibition of methacholine-induced bronchoconstriction in Dunkin-Hartley guinea pig administered via intratracheal/intranasal after 48 hrs relative to control; type: functional; how it was run: as §1
[10] = Therapeutic index, ratio of ED80 for methacholine-induced bronchoconstriction in Dunkin-Hartley guinea pig to EC50 for reduction of pilocarpine-induced salivation in guinea pig; type: organism-based, Cavia porcellus; conditions: in vivo, read-out: TI

Muscarinic acetylcholine receptor M3 (Cavia porcellus, UniProt Q8VH26), sequence (Q8VH26 whole entry): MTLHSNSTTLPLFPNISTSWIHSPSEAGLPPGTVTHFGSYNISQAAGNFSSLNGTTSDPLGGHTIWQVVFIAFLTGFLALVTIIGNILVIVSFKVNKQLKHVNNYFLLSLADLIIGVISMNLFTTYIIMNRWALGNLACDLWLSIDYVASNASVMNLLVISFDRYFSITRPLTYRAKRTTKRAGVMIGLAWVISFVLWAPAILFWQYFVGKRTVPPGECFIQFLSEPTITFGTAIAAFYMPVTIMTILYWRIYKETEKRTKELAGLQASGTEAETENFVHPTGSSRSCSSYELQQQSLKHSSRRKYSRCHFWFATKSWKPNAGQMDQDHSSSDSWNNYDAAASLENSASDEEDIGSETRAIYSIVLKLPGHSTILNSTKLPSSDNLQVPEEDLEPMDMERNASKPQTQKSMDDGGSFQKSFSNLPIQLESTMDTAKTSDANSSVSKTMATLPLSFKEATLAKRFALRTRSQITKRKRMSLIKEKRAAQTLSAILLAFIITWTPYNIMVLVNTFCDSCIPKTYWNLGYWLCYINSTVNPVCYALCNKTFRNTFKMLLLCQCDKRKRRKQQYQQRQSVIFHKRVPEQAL
Muscarinic acetylcholine receptor M3 (Homo sapiens, UniProt P20309), sequence (P20309 whole entry): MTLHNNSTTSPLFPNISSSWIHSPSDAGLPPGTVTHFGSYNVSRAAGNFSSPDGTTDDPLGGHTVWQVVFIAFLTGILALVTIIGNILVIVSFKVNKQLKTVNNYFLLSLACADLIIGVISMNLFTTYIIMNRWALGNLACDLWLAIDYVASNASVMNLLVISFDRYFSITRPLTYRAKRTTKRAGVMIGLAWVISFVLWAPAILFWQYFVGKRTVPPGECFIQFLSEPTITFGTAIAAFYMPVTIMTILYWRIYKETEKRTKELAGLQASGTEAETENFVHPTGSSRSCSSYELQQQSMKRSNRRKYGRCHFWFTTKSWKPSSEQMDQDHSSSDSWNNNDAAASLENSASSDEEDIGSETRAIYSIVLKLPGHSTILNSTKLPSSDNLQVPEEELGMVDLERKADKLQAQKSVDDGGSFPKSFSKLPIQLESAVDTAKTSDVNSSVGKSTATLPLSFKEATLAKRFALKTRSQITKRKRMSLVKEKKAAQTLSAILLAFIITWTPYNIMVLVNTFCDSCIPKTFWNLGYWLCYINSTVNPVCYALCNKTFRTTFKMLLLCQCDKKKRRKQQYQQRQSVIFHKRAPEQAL

| SMILES | half-life [1] | fraction unbound [2] | Kb [3] | microsomal CLint [4] | pIC50 [5] | inhibition (INH) (Cavia porcellus [6]) | ED80 (Cavia porcellus [7]) | EC50 (Cavia porcellus [8]) | inhibition (INH) (Cavia porcellus [9]) | selectivity ratio [10] |
| --- | --- | --- | --- | --- | --- | --- | --- | --- | --- | --- |
| O=C(O[C@H]1C[N+]2(CCCOc3ccccc3)CCC1CC2)C1(C2=CC=CC2)CCCCCC1 | 10.2 h | 0.085 | 794 pM | 75 µL/min/mg | 10.20 | 31% | 3 µg/kg | – | – | – |
| O=C(O[C@H]1C[N+]2(CCc3cccc(Cl)c3)CCC1CC2)C1(C2=CC=CC2)CCCCCC1 | – | 0.005 | 251 pM | 72 µL/min/mg | > 10.40 | – | – | – | – | – |
| O=C(C[N+]12CCC(CC1)[C@@H](OC(=O)C1(C3=CC=CC3)CCCCCC1)C2)Nc1cncc(Cl)n1 | – | 0.015 | 501 pM | 51 µL/min/mg | 10.00 | – | – | – | – | – |
| O=C(O[C@H]1C[N+]2(CCCc3ccncc3)CCC1CC2)C1(C2=CC=CC2)CCCCCC1 | 19 h | 0.12 | 126 pM | 57 µL/min/mg | > 10.40 | 0% | 1 µg/kg | – | – | – |
| O=C(O[C@H]1C[N+]2(Cc3cc(-c4ccccc4)no3)CCC1CC2)C1(C2=CC=CC2)CCCCCC1 | 16.5 h | 0.01 | 316 pM | 63 µL/min/mg | 9.60 | – | 3 µg/kg | > 30 µg/kg | 0% | – |
| NC(=O)C[N+]12CCC(CC1)[C@@H](OC(=O)C1(C3=CC=CC3)CCCCCC1)C2 | 11.4 h | 0.18 | 79.4 pM | 19 µL/min/mg | 9.70 | – | – | – | – | – |
| O=C(O[C@H]1C[N+]2(CCCc3nc4ccccc4o3)CCC1CC2)C1(C2=CC=CC2)CCCCCC1 | 9.3 h | 0.04 | – | – | – | – | – | – | – | – |
| O=C(O[C@H]1C[N+]2(Cc3cc(-c4ccccc4)on3)CCC1CC2)C1(C2=CC=CC2)CCCCCC1 | 12.1 h | 0.005 | 3160 pM | 79 µL/min/mg | 10.10 | – | – | – | – | – |
| O=C(C[N+]12CCC(CC1)[C@@H](OC(=O)C1(C3=CC=CC3)CCCCCC1)C2)Nc1ccc(Cl)nn1 | 56.7 h | 0.04 | 200 pM | – | 9.70 | 89% | 3 µg/kg | > 30 µg/kg | – | ≥ 10 |
| O=C(C[N+]12CCC(CC1)[C@@H](OC(=O)C1(C3=CC=CC3)CCCCCC1)C2)Nc1cccnn1 | 42.4 h | 0.1 | 79.4 pM | 70 µL/min/mg | 9.80 | – | – | > 10 µg/kg | – | – |
| O=C(C[N+]12CCC(CC1)[C@@H](OC(=O)C1(C3=CC=CC3)CCCCCC1)C2)Nc1ccccn1 | 25.6 h | 0.04 | 398 pM | 55 µL/min/mg | 9.80 | – | 1 µg/kg | > 30 µg/kg | 84% | ≥ 10 |
| O=C(C[N+]12CCC(CC1)[C@@H](OC(=O)C1(C3=CC=CC3)CCCCCC1)C2)Nc1ccon1 | 19 h | 0.18 | 20 pM | 150 µL/min/mg | > 10.20 | 0% | 1 µg/kg | > 10 µg/kg | – | – |
| Cc1ccc(CC[N+]23CCC(CC2)[C@@H](OC(=O)C2(C4=CC=CC4)CCCCCC2)C3)s1 | – | 0.01 | 316 pM | 130 µL/min/mg | 10.20 | – | – | – | – | – |
| O=C(O[C@H]1C[N+]2(CCOCc3ccccc3)CCC1CC2)C1(C2=CC=CC2)CCCCCC1 | – | 0.03 | 3980 pM | 120 µL/min/mg | 9.90 | – | – | – | – | – |
| O=C(O[C@H]1C[N+]2(CCCc3ccncc3)CCC1CC2)C1(c2cccs2)CCCCCC1 | – | 0.06 | 100 pM | 55 µL/min/mg | 10.30 | – | – | – | – | – |
| O=C(O[C@H]1C[N+]2(Cc3nc(-c4ccccc4)no3)CCC1CC2)C1(C2=CC=CC2)CCCCCC1 | 17 h | 0.01 | 398 pM | 102 µL/min/mg | 9.80 | – | 3 µg/kg | – | 0% | – |
| O=C(O[C@H]1C[N+]2(CCOc3ccccc3)CCC1CC2)C1(C2=CC=CC2)CCCCCC1 | – | 0.04 | 398 pM | 106 µL/min/mg | 9.80 | – | – | – | – | – |
| O=C(C[N+]12CCC(CC1)[C@@H](OC(=O)C1(C3=CC=CC3)CCCCCC1)C2)Nc1cccc(F)c1 | – | 0.003 | 3160 pM | 17 µL/min/mg | 9.90 | – | – | – | – | – |
| O=C(O[C@H]1C[N+]2(Cc3nc4ccccc4o3)CCC1CC2)C1(C2=CC=CC2)CCCCCC1 | 13 h | 0.023 | 158 pM | 78 µL/min/mg | 10.00 | – | – | > 10 µg/kg | – | – |
| C[N+]1(C)[C@@H]2C[C@@H](OC(=O)C(O)(c3cccs3)c3cccs3)C[C@H]1[C@@H]1O[C@@H]12.O.[Br-] [TIOTROPIUM BROMIDE] | – | – | – | – | – | >80% | 0.3 µg/kg | < 0.3 µg/kg | 69% | – |
| Cc1ccc(CCC[N+]23CCC(CC2)[C@@H](OC(=O)C2(C4=CC=CC4)CCCCCC2)C3)cn1 | 19.2 h | 0.05 | – | 77 µL/min/mg | 9.80 | – | – | – | – | – |
| Cc1cc(CCC[N+]23CCC(CC2)[C@@H](OC(=O)C2(C4=CC=CC4)CCCCCC2)C3)ccn1 | 43.7 h | 0.03 | 158 pM | 135 µL/min/mg | > 10.50 | 0% | 1 µg/kg | – | – | – |
| O=C(O[C@H]1C[N+]2(Cc3nnc(-c4ccccc4)o3)CCC1CC2)C1(C2=CC=CC2)CCCCCC1 | 22 h | 0.035 | 200 pM | 97 µL/min/mg | 9.50 | – | 3 µg/kg | > 30 µg/kg | 0% | – |
| Cc1cc(NC(=O)C[N+]23CCC(CC2)[C@@H](OC(=O)C2(C4=CC=CC4)CCCCCC2)C3)no1 | 26.6 h | 0.03 | 251 pM | 26 µL/min/mg | 9.80 | 56% | 3 µg/kg | > 30 µg/kg | – | ≥ 10 |
| O=C(O[C@H]1C[N+]2(CCc3ccccc3)CCC1CC2)C1(C2=CC=CC2)CCCCCC1 | – | 0.007 | 316 pM | 105 µL/min/mg | 10.10 | – | – | – | – | – |
